Drawing on PubChem BioAssay AID1736 (Vanderbilt High Throughput Screening Facility, 2009), this text covers EC50 for nine compounds.

Records with an inconclusive call do not appear. The source made the active and inactive calls.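 How the source made its calls: active means dose curve converging in at least two of three replicates, whether well supported or a less certain trend; inactive means fewer than two replicates with a converged curve.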

As usually defined, the EC50 is the concentration that produces a half-maximal response.

Sequence of Solute carrier family 12 member 5 (Homo sapiens) (Q9H2X9 whole entry, looked up): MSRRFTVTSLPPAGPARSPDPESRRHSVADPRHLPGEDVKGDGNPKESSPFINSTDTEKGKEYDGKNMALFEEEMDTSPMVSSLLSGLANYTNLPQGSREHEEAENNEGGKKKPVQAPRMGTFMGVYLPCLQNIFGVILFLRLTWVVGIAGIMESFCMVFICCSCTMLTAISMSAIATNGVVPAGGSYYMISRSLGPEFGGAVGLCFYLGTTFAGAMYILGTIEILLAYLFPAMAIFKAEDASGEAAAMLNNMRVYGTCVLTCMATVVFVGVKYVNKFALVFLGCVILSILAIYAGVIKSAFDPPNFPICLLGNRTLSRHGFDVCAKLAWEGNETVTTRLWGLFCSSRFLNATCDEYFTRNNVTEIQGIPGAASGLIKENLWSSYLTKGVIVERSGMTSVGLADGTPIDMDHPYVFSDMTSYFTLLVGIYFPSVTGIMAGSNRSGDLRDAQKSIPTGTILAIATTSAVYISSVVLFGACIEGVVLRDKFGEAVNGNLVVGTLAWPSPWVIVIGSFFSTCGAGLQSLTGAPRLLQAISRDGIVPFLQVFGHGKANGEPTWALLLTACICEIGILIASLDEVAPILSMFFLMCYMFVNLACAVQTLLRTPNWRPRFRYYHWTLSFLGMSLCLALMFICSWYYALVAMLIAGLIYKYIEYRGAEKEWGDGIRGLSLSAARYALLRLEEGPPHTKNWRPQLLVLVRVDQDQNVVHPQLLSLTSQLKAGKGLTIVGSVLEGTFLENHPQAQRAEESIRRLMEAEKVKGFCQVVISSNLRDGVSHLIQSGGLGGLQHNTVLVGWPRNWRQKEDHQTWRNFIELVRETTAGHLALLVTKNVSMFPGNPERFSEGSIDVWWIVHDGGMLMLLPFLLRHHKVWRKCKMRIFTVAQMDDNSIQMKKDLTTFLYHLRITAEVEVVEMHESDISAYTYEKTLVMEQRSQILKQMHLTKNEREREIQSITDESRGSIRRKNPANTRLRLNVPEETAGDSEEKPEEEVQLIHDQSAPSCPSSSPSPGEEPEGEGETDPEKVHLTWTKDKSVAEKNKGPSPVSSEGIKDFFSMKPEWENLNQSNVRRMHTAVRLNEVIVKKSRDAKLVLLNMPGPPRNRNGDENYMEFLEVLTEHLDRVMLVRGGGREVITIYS

The test addresses Solute carrier family 12 member 5 (Homo sapiens) (UniProt Q9H2X9). Description: concentration-response of KCC2 transport modulators – cell-based, HEK293 KCC2, FluoZin-2 fluorescence, dose response (AID 1736). Particulars: HEK293-KCC2 thallium flux. A digest of the protocol:
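test system = human embryonic kidney (HEK) cells expressing human KCC2 cotransporter | probe or stimulus = thallium-containing stimulus buffer for thallium flux | compound dosing = 11 points, 3-fold steps from 30 µM | signal = thallium-flux fluorescence, FluoZin-2, 480/540 nm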
For `NC(=S)N=Nc1c(O)n(Cc2ccccc2)c2ccccc12`, the EC50 is 427 nM.

As for `Cc1cccc(NC(=S)N=Nc2c(O)n(CN3CCOCC3)c3ccccc23)c1C`, the EC50 entry was “inactive”.

With `O=C(Nn1c(O)c(C=C2N=c3ccccc3=N2)sc1=S)c1ccccc1Cl`, the concentration for a half-maximal effect (EC50) is 117 nM.

With `N#CC1=C(N)NC(SCc2ccccc2)=C(C#N)C12CCCCC2`, the EC50 entry was “inactive”.

For `O=C1C2Sc3[nH]c(=O)sc3C(c3ccccc3)C2C(=O)N1c1ccccc1` (centres undefined), the EC50 is 67.7 nM.

Consider `O=C(Nn1c(O)c(C=C2N=c3ccccc3=N2)sc1=S)c1ccccc1`, for which the EC50 entry was “inactive”.

As for `C/C(=N\NC(=O)c1ccc(Br)cc1)C1C(=O)c2ccccc2C1=O`, the EC50 entry was “inactive”.

Take `Cc1ccc(/C=C2\SC(=S)N(/N=C/c3cc([N+](=O)[O-])ccc3O)C2=O)o1`: the EC50 entry was “inactive”.

Turning to `COc1ccccc1NC(=S)N=Nc1c(O)[nH]c2ccc(Br)cc12`, the EC50 was 508 nM.
